In ChEMBL document CHEMBL1123920, “Leukotriene D4 antagonists and 5-lipoxygenase inhibitors. Synthesis of benzoheterocyclic [(methoxyphenyl)amino]oxoalkanoic acid esters” (J Med Chem, 1987):

What was measured:
[1] = biological target: T1, Polyunsaturated fatty acid 5-lipoxygenase (Rattus norvegicus) (UniProt P12527); experiment: Ability to inhibit Lipoxygenase in vitro was determined; NA is <50% inhibition at 100 uM
T1 sequence (whole entry): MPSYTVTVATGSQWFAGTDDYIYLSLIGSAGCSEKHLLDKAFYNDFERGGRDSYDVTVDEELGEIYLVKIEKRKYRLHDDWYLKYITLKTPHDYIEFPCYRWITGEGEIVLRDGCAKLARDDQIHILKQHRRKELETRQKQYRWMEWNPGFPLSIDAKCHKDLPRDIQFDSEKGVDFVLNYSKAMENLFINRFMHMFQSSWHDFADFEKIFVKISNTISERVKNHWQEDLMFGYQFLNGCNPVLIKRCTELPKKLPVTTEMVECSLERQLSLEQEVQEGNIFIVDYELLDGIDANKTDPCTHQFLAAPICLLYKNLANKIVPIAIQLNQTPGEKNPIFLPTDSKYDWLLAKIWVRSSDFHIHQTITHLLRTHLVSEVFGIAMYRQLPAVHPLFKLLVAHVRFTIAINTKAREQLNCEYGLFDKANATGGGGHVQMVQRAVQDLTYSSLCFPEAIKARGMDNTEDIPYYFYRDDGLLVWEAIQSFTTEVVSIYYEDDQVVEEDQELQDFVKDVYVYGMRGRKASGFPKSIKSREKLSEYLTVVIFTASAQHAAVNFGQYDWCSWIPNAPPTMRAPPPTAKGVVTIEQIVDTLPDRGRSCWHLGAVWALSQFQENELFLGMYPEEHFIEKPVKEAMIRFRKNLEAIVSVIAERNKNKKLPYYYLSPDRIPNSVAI
Outline: (§1)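 Source is rat polymorphonuclear leukocyte (PMN) 5-lipoxygenase. IC50 values come from nonlinear regression analysis, significant at p < 0.05.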

[2] = tested on: Cavia porcellus; experiment: Ability to inhibit the Ovalbumin induced bronchospasm in guinea pig was determined in vivo at a dose of 50 mg/kg id; format: functional; settings: route intraduodenal
Outline: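 Guinea pigs were challenged with LTD4 or ovalbumin to induce bronchospasm, and test agent was given intraduodenally. Read-out is percent inhibition of bronchospasm. Significance uses a two-tailed Student's t test (p < 0.05). N is the number of treated animals.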

[3] = biological target: T2, Polyunsaturated fatty acid 5-lipoxygenase (Rattus norvegicus, UniProt P12527); experiment: (§2) Ability to inhibit Lipoxygenase in vitro was determined
T2 sequence (P12527 whole entry): T1 sequence (whole entry)

[4] = species: Rattus norvegicus; experiment: Tested for metabolic activation counted as mean number of revertants in strains TA98, TA100, TA1535, and TA1538, three plates per treatment at 0.005 mg per plate, with activation provided by S-9 rat liver homogenates in Ames test; format: functional, organism-based
[5] = species: Rattus norvegicus; experiment: Tested for metabolic activation counted as mean number of revertants in strains TA98, TA100, TA1535, and TA1538, three plates per treatment at 0.005 mg per plate, without activation in the absence of S-9 rat liver homogenates in Ames test; format: functional, organism-based
[6] = species: Rattus norvegicus; experiment: Tested for metabolic activation counted as mean number of revertants in strains TA98, TA100, TA1535, and TA1538, three plates per treatment at 0.015 mg per plate, without activation in the absence of S-9 rat liver homogenates in Ames test; format: functional, organism-based
[7] = species: Rattus norvegicus; experiment: Tested for metabolic activation counted as mean number of revertants in strains TA98, TA100, TA1535, and TA1538, three plates per treatment at 0.05 mg per plate, with activation provided by S-9 rat liver homogenates in Ames test; format: functional, organism-based
[8] = species: Rattus norvegicus; experiment: Tested for metabolic activation counted as mean number of revertants in strains TA98, TA100, TA1535, and TA1538, three plates per treatment at 0.05 mg per plate, without activation in the absence of S-9 rat liver homogenates in Ames test; format: functional, organism-based
[9] = species: Rattus norvegicus; experiment: Tested for metabolic activation counted as mean number of revertants in strains TA98, TA100, TA1535, and TA1538, three plates per treatment at 0.15 mg per plate, with activation provided by S-9 rat liver homogenates in Ames test; format: functional, organism-based
[10] = species: Rattus norvegicus; experiment: Tested for metabolic activation counted as mean number of revertants in strains TA98, TA100, TA1535, and TA1538, three plates per treatment at 0.15 mg per plate, without activation in the absence of S-9 rat liver homogenates in Ames test; format: functional, organism-based
[11] = species: Rattus norvegicus; experiment: Tested for metabolic activation counted as mean number of revertants in strains TA98, TA100, TA1535, and TA1538, three plates per treatment at 0.5 mg per plate, with activation provided by S-9 rat liver homogenates in Ames test; format: functional, organism-based
[12] = species: Rattus norvegicus; experiment: Tested for metabolic activation counted as mean number of revertants in strains TA98, TA100, TA1535, and TA1538, three plates per treatment at 0.015 mg per plate, with activation provided by S-9 rat liver homogenates in Ames test; format: functional, organism-based
[13] = tested on: Cysteinyl leukotriene receptor (Cavia porcellus); experiment: Inhibition of LTD4 induced bronchospasm in guinea pig was determined in at 50 mg/kg i.d.
[14] = biological target: T2, Polyunsaturated fatty acid 5-lipoxygenase; experiment: as §2; outline: as §1; remark: listed apart in the source

Row | Compound | inhibition [1] [%] | IC50 [3] [µM] | inhibition in vivo at 50 mg/kg [2] [%] | also measured
1 | COC(=O)CCC(=O)N(O)c1cccc(OCc2nc3ccccc3s2)c1 |  | 0.36 | 6 | inhibition [13]: 79%
2 | O=C(O)CCC(=O)Nc1cccc(OCc2nc3ccccc3s2)c1 | < 50 |  |  | 
3 | COC(=O)CC(=O)Nc1cccc(OCc2nc3ccccc3s2)c1 |  |  | 58 | IC50 [14]: 17 µM
4 | CCCc1c(OCCCCc2nnn[nH]2)ccc(C(C)=O)c1O [TOMELUKAST] |  | 18.9 | 79.7 | 
5 | CCCCCC(O)c1cccc(OCc2ccc3ccccc3n2)c1 (stereo not drawn) [REV-5901] |  |  | 60.2 | 
6 | COC(=O)CCC(=O)N(C)c1cccc(OCc2nc3ccccc3s2)c1 |  | 21 | 19 | 

Second part, led by results:

Row | inhibition [1] [%] | IC50 [3] [µM] | Compound | inhibition in vivo at 50 mg/kg [2] [%] | also measured
7 | < 50 |  | COC(=O)C1CC(=O)N(c2cccc(OCc3nc4ccccc4n3C)c2)C1 (stereo not drawn) |  | 
8 | < 50 |  | COC(=O)CC(=O)Nc1cccc(OCc2nc3ccccc3n2C)c1 | 5 | 
9 |  | 30 | COC(=O)C1CC(=O)N(c2cccc(OCc3nc4ccccc4o3)c2)C1 (stereo not drawn) |  | 
10 | < 50 |  | O=C1CCC(=O)N1c1cccc(OCc2ccc3ccccc3n2)c1 | 26 | Mean no. of revertants [4]: 5; Mean no. of revertants [5]: 6; Mean no. of revertants [6]: 9; Mean no. of revertants [7]: 7; Mean no. of revertants [8]: 12; Mean no. of revertants [9]: 8; Mean no. of revertants [10]: 43; Mean no. of revertants [11]: 45; Mean no. of revertants [12]: 7
11 | < 50 |  | Cn1c(COc2cccc(N3C(=O)CCC3=O)c2)nc2ccccc21 |  | 
12 |  | 14 | COC(=O)C1CC(=O)N(c2cccc(OCc3nc4ccccc4s3)c2)C1 (stereo not drawn) |  | 
